# Source: ChEMBL document CHEMBL1649256, “Comparison of assessment of oxygen consumption, Etest, and CLSI M38-A2 broth microdilution methods for evaluation of the susceptibility of Aspergillus fumigatus to posaconazole” (2009)
# How the values were obtained:
# Assay type in all cases: functional
# Aspergillus fumigatus [1] = assay: Antimicrobial activity against Aspergillus fumigatus isolate 45 after 24 hrs by Etest; settings: isolate 45, 24 h
# Aspergillus fumigatus [2] = assay: Antimicrobial activity against Aspergillus fumigatus isolate 48 after 48 hrs by Etest; settings: isolate 48, 48 h
# Aspergillus fumigatus [3] = assay: Antimicrobial activity against Aspergillus fumigatus isolate 33 after 24 hrs by Etest; settings: isolate 33, 24 h
# In short: (§1)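 Posaconazole Etest strips on RPMI 1640 agar with 2% glucose, pH 7.0, run per the strip maker's instructions. Incubated at 35°C. MIC read at 24 h and at 48 h, matching the time in each line.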
# Aspergillus fumigatus [4] = assay: Antimicrobial activity against Aspergillus fumigatus isolate 18 by CLSI M38-A2 broth microdilution method
# In short: (§2)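 Posaconazole broth microdilution follows CLSI M38-A2. The MIC is the lowest concentration with no visible growth at 48 h. Candida parapsilosis ATCC 22019 and Candida krusei ATCC 6258 were included as QC strains in every run.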
# Aspergillus fumigatus [5] = assay: Antimicrobial activity against Aspergillus fumigatus isolate 29 by oxygen consumption method
# In short: (§3)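 Conidial suspension in RPMI 1640 broth, 1.5 ml, with two drug concentrations (0.25 and 2 μg/ml). Tubes agitated 12 h at 37°C in a biological oxygen monitor. Available oxygen monitored continuously and quantified to assign the MIC.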
# Aspergillus fumigatus [6] = assay: Antimicrobial activity against Aspergillus fumigatus isolate 13 by CLSI M38-A2 broth microdilution method; in short: as §2
# Aspergillus fumigatus [7] = assay: Antimicrobial activity against Aspergillus fumigatus isolate 49 after 24 hrs by Etest; settings: isolate 49, 24 h
# Aspergillus fumigatus [8] = assay: Antimicrobial activity against Aspergillus fumigatus isolate 48 by CLSI M38-A2 broth microdilution method
# Aspergillus fumigatus [9] = assay: Antimicrobial activity against Aspergillus fumigatus isolate 1 after 48 hrs by Etest; settings: isolate 1, 48 h
# In short: (§4)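 Posaconazole Etest strips placed on RPMI 1640 agar with 2% glucose, pH 7.0, and run per the strip maker's instructions. Incubation at 35°C, with the MIC read at 24 h and at 48 h.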
# Aspergillus fumigatus [10] = assay: Antimicrobial activity against Aspergillus fumigatus isolate 10 by CLSI M38-A2 broth microdilution method; in short: as §2
# Aspergillus fumigatus [11] = assay: Antimicrobial activity against Aspergillus fumigatus isolate 21 by oxygen consumption method; in short: as §3
# Aspergillus fumigatus [12] = assay: Antimicrobial activity against Aspergillus fumigatus isolate 8 after 24 hrs by Etest; settings: isolate 8, 24 h
# Aspergillus fumigatus [13] = assay: Antimicrobial activity against Aspergillus fumigatus isolate 16 after 48 hrs by Etest; settings: isolate 16, 48 h; in short: as §4
# Aspergillus fumigatus [14] = assay: Antimicrobial activity against Aspergillus fumigatus isolate 35 after 24 hrs by Etest; settings: isolate 35, 24 h; in short: as §1
# Aspergillus fumigatus [15] = assay: Antimicrobial activity against Aspergillus fumigatus isolate 44 by oxygen consumption method
# Aspergillus fumigatus [16] = assay: Antimicrobial activity against Aspergillus fumigatus isolate 31 by CLSI M38-A2 broth microdilution method
# In short: (§5)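 Reference broth microdilution per CLSI M38-A2. MIC read as absence of visible growth at 48 h. C. parapsilosis ATCC 22019 and C. krusei ATCC 6258 QC strains run in each test session.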
# Aspergillus fumigatus [17] = assay: Antimicrobial activity against Aspergillus fumigatus isolate 34 by oxygen consumption method
# In short: (§6)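 Conidial suspension in RPMI 1640 broth, tested at two posaconazole levels (0.25 and 2 μg/ml). Agitated for 12 h at 37°C in a biological oxygen monitor. MIC derived from continuous monitoring and quantification of the available oxygen.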
# Aspergillus fumigatus [18] = assay: Antimicrobial activity against Aspergillus fumigatus isolate 17 by CLSI M38-A2 broth microdilution method; in short: as §2
# Aspergillus fumigatus [19] = assay: Antimicrobial activity against Aspergillus fumigatus isolate 50 by oxygen consumption method
# Aspergillus fumigatus [20] = assay: Antimicrobial activity against Aspergillus fumigatus isolate 30 by oxygen consumption method; in short: as §3
# Aspergillus fumigatus [21] = assay: Antimicrobial activity against Aspergillus fumigatus isolate 47 by CLSI M38-A2 broth microdilution method
# Aspergillus fumigatus [22] = assay: Antimicrobial activity against Aspergillus fumigatus isolate 25 after 24 hrs by Etest; settings: isolate 25, 24 h
# In short: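 Etest strips on RPMI 1640 agar with 2% glucose, pH 7.0, run per manufacturer's instructions. Incubated at 35°C; MIC read at 24 h.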
# Aspergillus fumigatus [23] = assay: Antimicrobial activity against Aspergillus fumigatus isolate 33 after 48 hrs by Etest; settings: isolate 33, 48 h; in short: as §1
# Aspergillus fumigatus [24] = assay: Antimicrobial activity against Aspergillus fumigatus isolate 15 by CLSI M38-A2 broth microdilution method; in short: as §2
# Aspergillus fumigatus [25] = assay: Antimicrobial activity against Aspergillus fumigatus isolate 3 by CLSI M38-A2 broth microdilution method; in short: as §5
# Aspergillus fumigatus [26] = assay: Antimicrobial activity against Aspergillus fumigatus isolate 40 by oxygen consumption method; in short: as §6
# Aspergillus fumigatus [27] = assay: Antimicrobial activity against Aspergillus fumigatus isolate 11 after 48 hrs by Etest; settings: isolate 11, 48 h; in short: as §4
# Aspergillus fumigatus [28] = assay: Antimicrobial activity against Aspergillus fumigatus isolate 43 by oxygen consumption method
# Aspergillus fumigatus [29] = assay: Antimicrobial activity against Aspergillus fumigatus isolate 36 by CLSI M38-A2 broth microdilution method
# In short: (§7)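 CLSI M38-A2 broth microdilution with posaconazole. MIC taken as the lowest concentration with no visible growth at 48 h. C. parapsilosis ATCC 22019 and C. krusei ATCC 6258 were included as QC strains in every run.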
# Aspergillus fumigatus [30] = assay: Antimicrobial activity against Aspergillus fumigatus isolate 35 after 48 hrs by Etest; settings: isolate 35, 48 h; in short: as §1
# Aspergillus fumigatus [31] = assay: Antimicrobial activity against Aspergillus fumigatus isolate 38 by CLSI M38-A2 broth microdilution method; in short: as §7
# Aspergillus fumigatus [32] = assay: Antimicrobial activity against Aspergillus fumigatus isolate 42 by CLSI M38-A2 broth microdilution method; in short: as §7
# Aspergillus fumigatus [33] = assay: Antimicrobial activity against Aspergillus fumigatus isolate 22 after 48 hrs by Etest; settings: isolate 22, 48 h
# In short: (§8)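 Etest strips on RPMI 1640 agar with 2% glucose, pH 7.0, run per manufacturer's instructions. Incubated at 35°C; MIC read at 48 h.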
# Aspergillus fumigatus [34] = assay: Antimicrobial activity against Aspergillus fumigatus isolate 1 by oxygen consumption method
# In short: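 Conidial suspension in RPMI 1640 broth with posaconazole at 0.25 and 2 μg/ml. Tubes agitated 12 h at 37°C in a biological oxygen monitor. Available oxygen was monitored continuously, and the MIC was assigned from the oxygen quantification.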
# Aspergillus fumigatus [35] = assay: Antimicrobial activity against Aspergillus fumigatus isolate 5 after 24 hrs by Etest; settings: isolate 5, 24 h
# Aspergillus fumigatus [36] = assay: Antimicrobial activity against Aspergillus fumigatus isolate 8 by oxygen consumption method
# Aspergillus fumigatus [37] = assay: Antimicrobial activity against Aspergillus fumigatus isolate 37 after 48 hrs by Etest; settings: isolate 37, 48 h; in short: as §1
# Aspergillus fumigatus [38] = assay: Antimicrobial activity against Aspergillus fumigatus isolate 25 after 48 hrs by Etest; settings: isolate 25, 48 h; in short: as §8
# Aspergillus fumigatus [39] = assay: Antimicrobial activity against Aspergillus fumigatus isolate 21 by CLSI M38-A2 broth microdilution method; in short: as §5
# Aspergillus fumigatus [40] = assay: Antimicrobial activity against Aspergillus fumigatus isolate 46 after 48 hrs by Etest; settings: isolate 46, 48 h
# Aspergillus fumigatus [41] = assay: Antimicrobial activity against Aspergillus fumigatus isolate 43 after 24 hrs by Etest; settings: isolate 43, 24 h; in short: as §1
# Aspergillus fumigatus [42] = assay: Antimicrobial activity against Aspergillus fumigatus isolate 46 after 24 hrs by Etest; settings: isolate 46, 24 h
# Aspergillus fumigatus [43] = assay: Antimicrobial activity against Aspergillus fumigatus isolate 18 after 48 hrs by Etest; settings: isolate 18, 48 h; in short: as §4
# Aspergillus fumigatus [44] = assay: Antimicrobial activity against Aspergillus fumigatus isolate 40 by CLSI M38-A2 broth microdilution method; in short: as §7
compound,measurement,setting,value
CC[C@@H]([C@H](C)O)n1ncn(-c2ccc(N3CCN(c4ccc(OC[C@@H]5CO[C@@](Cn6cncn6)(c6ccc(F)cc6F)C5)cc4)CC3)cc2)c1=O [POSACONAZOLE],MIC,Aspergillus fumigatus [1],0.125 µg/mL
same,MIC,Aspergillus fumigatus [2],≤ 0.03 µg/mL
same,MIC,Aspergillus fumigatus [3],0.25 µg/mL
same,MIC,Aspergillus fumigatus [4],0.125 µg/mL
same,MIC,Aspergillus fumigatus [5],≤ 0.25 µg/mL
same,MIC,Aspergillus fumigatus [6],0.125 µg/mL
same,MIC,Aspergillus fumigatus [7],0.5 µg/mL
same,MIC,Aspergillus fumigatus [8],0.125 µg/mL
same,MIC,Aspergillus fumigatus [9],8 µg/mL
same,MIC,Aspergillus fumigatus [10],0.25 µg/mL
same,MIC,Aspergillus fumigatus [11],≤ 0.25 µg/mL
same,MIC,Aspergillus fumigatus [12],0.25 µg/mL
same,MIC,Aspergillus fumigatus [13],0.25 µg/mL
same,MIC,Aspergillus fumigatus [14],0.25 µg/mL
same,MIC,Aspergillus fumigatus [15],≤ 0.25 µg/mL
same,MIC,Aspergillus fumigatus [16],0.125 µg/mL
same,MIC,Aspergillus fumigatus [17],≤ 0.25 µg/mL
same,MIC,Aspergillus fumigatus [18],0.125 µg/mL
same,MIC,Aspergillus fumigatus [19],≤ 0.25 µg/mL
same,MIC,Aspergillus fumigatus [20],≤ 0.25 µg/mL
same,MIC,Aspergillus fumigatus [21],0.125 µg/mL
same,MIC,Aspergillus fumigatus [22],0.25 µg/mL
same,MIC,Aspergillus fumigatus [23],0.25 µg/mL
same,MIC,Aspergillus fumigatus [24],0.06 µg/mL
same,MIC,Aspergillus fumigatus [25],1 µg/mL
same,MIC,Aspergillus fumigatus [26],≤ 0.25 µg/mL
same,MIC,Aspergillus fumigatus [27],0.25 µg/mL
same,MIC,Aspergillus fumigatus [28],≤ 0.25 µg/mL
same,MIC,Aspergillus fumigatus [29],0.125 µg/mL
same,MIC,Aspergillus fumigatus [30],0.25 µg/mL
same,MIC,Aspergillus fumigatus [31],0.125 µg/mL
same,MIC,Aspergillus fumigatus [32],0.06 µg/mL
same,MIC,Aspergillus fumigatus [33],0.25 µg/mL
same,MIC,Aspergillus fumigatus [34],≥ 0.5 µg/mL
same,MIC,Aspergillus fumigatus [35],4 µg/mL
same,MIC,Aspergillus fumigatus [36],≥ 0.5 µg/mL
same,MIC,Aspergillus fumigatus [37],0.125 µg/mL
same,MIC,Aspergillus fumigatus [38],0.25 µg/mL
same,MIC,Aspergillus fumigatus [39],0.125 µg/mL
same,MIC,Aspergillus fumigatus [40],0.125 µg/mL
same,MIC,Aspergillus fumigatus [41],≤ 0.03 µg/mL
same,MIC,Aspergillus fumigatus [42],0.125 µg/mL
same,MIC,Aspergillus fumigatus [43],0.25 µg/mL
same,MIC,Aspergillus fumigatus [44],0.125 µg/mL
